Like-named read-outs stand apart in the source and are kept apart here. Non-standard residues stand in square brackets, D forms with d. Residues, ends and D or L forms follow the SMILES beside them. F2Pmp = N[CH](Cc1ccc(C(F)(F)P(=O)(O)O)cc1)C(=O)O
Experiments:
TC-PTP = molecular target: T1, TC-PTP (Homo sapiens, UniProt P17706); test: TC-PTP-catalyzed pNPP hydrolysis inhibition; assay type: biochemical; conditions: for IC50: pNPP 2 mM, pH 7.0, 25 °C; for fold enhancement relative to parent compound 5: IC50/affinity for TC-PTP versus compound 5
T1 sequence (P17706 1-415): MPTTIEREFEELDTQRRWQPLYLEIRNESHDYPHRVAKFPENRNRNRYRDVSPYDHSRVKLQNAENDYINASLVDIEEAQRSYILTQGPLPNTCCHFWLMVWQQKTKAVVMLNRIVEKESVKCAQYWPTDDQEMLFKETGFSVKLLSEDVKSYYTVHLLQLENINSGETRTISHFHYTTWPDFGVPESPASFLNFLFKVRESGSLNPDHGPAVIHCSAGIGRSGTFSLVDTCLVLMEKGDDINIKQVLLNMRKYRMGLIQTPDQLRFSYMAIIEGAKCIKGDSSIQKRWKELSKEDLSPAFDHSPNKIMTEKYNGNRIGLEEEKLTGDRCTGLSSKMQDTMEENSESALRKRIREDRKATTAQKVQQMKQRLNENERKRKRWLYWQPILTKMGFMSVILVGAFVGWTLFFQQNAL
How it was run: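 IC50: enzyme added last (10 nM or 0.4 nM final) to 2 mM pNPP (Km) plus varied test compound, 30 min at room temperature, NaOH quench, A405. Reversibility: enzyme preincubated with test compound 30 min before pNPP. Mode/Ki: 0.4 nM enzyme, varied pNPP and inhibitor, kinetic fit.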

[1] = tested on: tyrosine phosphorylation of EGFR in PTP1B−/− mouse embryo fibroblast cells; test: EGF-stimulated EGFR phosphorylation in cells; assay type: cell-based; conditions: 200 nM
How it was run: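 PTP1B−/− mouse embryo fibroblasts were given test compound for 2 hr, then EGF 2 ng/mL for 10 min. Lysis in HEPES pH 7.4 buffer with pervanadate, fluoride and protease inhibitors, cleared at 15,000 rpm for 10 min, protein by BCA. EGFR immunoprecipitated from 1 mg lysate (4 °C, 2 h; protein A/G 2 h). SDS-PAGE, anti-pTyr immunoblot, ECL detection.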

| Structure (SMILES) | IC50 (TC-PTP; read-out: IC50 for TC-PTP) [nM] | IC50 (TC-PTP; read-out: IC50 for the TC-PTP-catalyzed reaction) [nM] | fold enhancement relative to parent compound 5 (TC-PTP) [fold] | effect on EGFR phosphorylation [1] |
| --- | --- | --- | --- | --- |
| CC(=O)NCCCCC(NC(=O)C(Cc1ccc(C(F)(F)P(=O)(O)O)cc1)NC(C)=O)C(N)=O (stereo not shown) [Compound 5] (Ac-[F2Pmp]-Lys(Ac)-NH2; configuration not given here) | 2000 | – | – | – |
| CCc1ccc(C(=O)NCCCCC(NC(=O)C(Cc2ccc(C(F)(F)P(=O)(O)O)cc2)NC(=O)C(Cc2ccccc2)NC(C)=O)C(N)=O)cc1 (stereo not shown) [Compound 7] | – | – | 77 | – |
| CCc1ccc(C(=O)NCCCCC(NC(=O)C(Cc2ccccc2)NC(=O)C(Cc2ccccc2)NC(=O)COC2CC(C)CCC2C(C)C)C(N)=O)cc1 (stereo not shown) [Compound 9] | > 1000 | – | – | no effect |

The next lines start with results.

| IC50 (TC-PTP; read-out: IC50 for TC-PTP) [nM] | IC50 (TC-PTP; read-out: IC50 for the TC-PTP-catalyzed reaction) [nM] | Structure (SMILES) | fold enhancement relative to parent compound 5 (TC-PTP) [fold] | effect on EGFR phosphorylation [1] |
| --- | --- | --- | --- | --- |
| – | 160 ± 20 | CCc1ccc(C(=O)NCCCCC(NC(=O)C(Cc2ccc(C(F)(F)P(=O)(O)O)cc2)NC(C)=O)C(N)=O)cc1 (stereo not shown) [Compound 6] | 12.5 | – |
| 20000 | – | O=C(N[C@@H](Cc1ccc(C(F)(F)P(=O)(O)O)cc1)C(=O)O)OCC1c2ccccc2-c2ccccc21 [Fmoc-F2Pmp-OH, reference compound] | – | – |

From publication PMC2741613 (Journal of the American Chemical Society, 2009)
